The source of these data is ChEMBL document CHEMBL1132231, “New generation dopaminergic agents. 6. Structure-activity relationship studies of a series of 4-(aminoethoxy)indole and 4-(aminoethoxy)indolone derivatives based on the newly discovered 3-hydroxyphenoxyethylamine D2 template” (J Med Chem, 1999).

Experiment [1] has as its target T1, Adrenergic receptor alpha-1 (Rattus norvegicus, UniProt P15823+P23944+P43140).
T1 sequence (P15823 whole entry): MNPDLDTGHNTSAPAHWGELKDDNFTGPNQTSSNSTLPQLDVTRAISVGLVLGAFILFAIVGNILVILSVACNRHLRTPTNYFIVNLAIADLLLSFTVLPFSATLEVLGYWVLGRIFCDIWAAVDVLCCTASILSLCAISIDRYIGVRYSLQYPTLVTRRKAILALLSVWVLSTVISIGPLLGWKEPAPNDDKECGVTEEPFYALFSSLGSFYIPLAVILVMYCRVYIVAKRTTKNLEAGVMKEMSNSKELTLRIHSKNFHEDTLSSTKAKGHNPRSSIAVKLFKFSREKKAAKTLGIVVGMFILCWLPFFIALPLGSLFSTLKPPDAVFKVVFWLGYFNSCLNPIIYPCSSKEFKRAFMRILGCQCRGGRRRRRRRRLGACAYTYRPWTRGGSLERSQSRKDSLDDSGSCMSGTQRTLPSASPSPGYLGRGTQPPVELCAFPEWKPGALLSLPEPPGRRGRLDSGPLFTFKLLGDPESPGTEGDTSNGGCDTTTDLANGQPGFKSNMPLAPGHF
T1 sequence (P23944 whole entry): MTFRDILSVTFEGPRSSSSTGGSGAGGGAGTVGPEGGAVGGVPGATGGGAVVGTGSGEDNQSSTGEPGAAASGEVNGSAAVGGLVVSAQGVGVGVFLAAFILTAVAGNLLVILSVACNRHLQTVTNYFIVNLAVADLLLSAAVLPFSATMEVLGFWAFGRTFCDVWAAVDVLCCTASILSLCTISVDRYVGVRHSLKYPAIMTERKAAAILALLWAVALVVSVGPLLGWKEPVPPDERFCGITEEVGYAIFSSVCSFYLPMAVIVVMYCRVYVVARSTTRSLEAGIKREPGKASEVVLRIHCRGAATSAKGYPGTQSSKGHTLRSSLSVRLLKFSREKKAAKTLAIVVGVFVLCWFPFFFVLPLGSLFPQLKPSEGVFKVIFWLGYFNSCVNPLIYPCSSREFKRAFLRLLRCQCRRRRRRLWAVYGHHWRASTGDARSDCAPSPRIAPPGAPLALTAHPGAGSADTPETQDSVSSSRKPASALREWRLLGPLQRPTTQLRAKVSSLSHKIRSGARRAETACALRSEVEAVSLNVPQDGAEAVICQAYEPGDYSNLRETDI
T1 sequence (P43140 whole entry): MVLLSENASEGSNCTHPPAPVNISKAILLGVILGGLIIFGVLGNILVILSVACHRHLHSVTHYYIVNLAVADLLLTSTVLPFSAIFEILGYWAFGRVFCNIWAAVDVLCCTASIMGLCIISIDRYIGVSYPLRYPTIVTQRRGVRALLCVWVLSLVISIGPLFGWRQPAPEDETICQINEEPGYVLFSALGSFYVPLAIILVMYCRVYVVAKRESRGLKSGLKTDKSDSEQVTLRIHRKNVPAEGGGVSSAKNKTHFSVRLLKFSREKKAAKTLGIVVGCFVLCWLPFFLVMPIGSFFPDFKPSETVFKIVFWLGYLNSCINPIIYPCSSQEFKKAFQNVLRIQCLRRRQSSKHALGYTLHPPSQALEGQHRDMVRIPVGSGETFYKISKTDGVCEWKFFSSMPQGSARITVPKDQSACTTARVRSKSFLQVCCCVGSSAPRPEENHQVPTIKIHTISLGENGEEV
Nature of the experiment: In vitro binding affinity towards alpha-1 adrenergic receptor by the displacement of [3H]prazosin radioligand in rat cortical homogenates. An outline of the steps:
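Rat cortical homogenates labelled with [3H]prazosin (0.2 nM), incubated 30 min at 25 °C. Stopped with cold 50 mM Tris pH 7.4, then rapid filtration. Triplicate, at least eight concentrations. Nonlinear regression gave IC50, converted to apparent Ki by Cheng-Prusoff. Means of at least two experiments ± SEM; values without SEM are single determinations.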

The target in experiment [2] is T2, D(2) dopamine receptor (Rattus norvegicus, UniProt P61169). Nature of the experiment: In vitro high binding affinity towards Dopamine receptor D2 by the displacement of [3H]quinpirole radioligand in rat striatal membranes. Format: cell membranes, Membrane. (In general: In a radioligand displacement assay an active substance lowers the binding of a labelled ligand.)
T2 sequence (P61169 whole entry): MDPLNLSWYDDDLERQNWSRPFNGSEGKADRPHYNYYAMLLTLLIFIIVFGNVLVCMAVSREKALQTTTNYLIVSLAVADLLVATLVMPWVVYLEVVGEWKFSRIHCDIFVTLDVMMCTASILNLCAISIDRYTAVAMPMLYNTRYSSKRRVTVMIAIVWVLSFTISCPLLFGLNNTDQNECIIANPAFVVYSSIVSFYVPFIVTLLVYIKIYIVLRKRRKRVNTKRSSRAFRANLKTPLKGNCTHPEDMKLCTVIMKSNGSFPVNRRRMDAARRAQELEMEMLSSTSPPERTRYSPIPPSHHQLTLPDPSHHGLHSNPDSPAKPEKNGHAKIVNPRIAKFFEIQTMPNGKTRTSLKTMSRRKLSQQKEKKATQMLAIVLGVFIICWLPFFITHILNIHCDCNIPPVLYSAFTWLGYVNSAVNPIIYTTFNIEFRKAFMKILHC

In experiment [3] the target is T2, D(2) dopamine receptor. Briefly: In vitro low binding affinity towards Dopamine receptor D2 by the displacement of [3H]spiperone radioligand in rat striatal membranes. Format: cell membranes, Membrane.
In experiment [4] the target is T3, 5-hydroxytryptamine receptor 1A (Rattus norvegicus, UniProt P19327).
T3 sequence (P19327 whole entry): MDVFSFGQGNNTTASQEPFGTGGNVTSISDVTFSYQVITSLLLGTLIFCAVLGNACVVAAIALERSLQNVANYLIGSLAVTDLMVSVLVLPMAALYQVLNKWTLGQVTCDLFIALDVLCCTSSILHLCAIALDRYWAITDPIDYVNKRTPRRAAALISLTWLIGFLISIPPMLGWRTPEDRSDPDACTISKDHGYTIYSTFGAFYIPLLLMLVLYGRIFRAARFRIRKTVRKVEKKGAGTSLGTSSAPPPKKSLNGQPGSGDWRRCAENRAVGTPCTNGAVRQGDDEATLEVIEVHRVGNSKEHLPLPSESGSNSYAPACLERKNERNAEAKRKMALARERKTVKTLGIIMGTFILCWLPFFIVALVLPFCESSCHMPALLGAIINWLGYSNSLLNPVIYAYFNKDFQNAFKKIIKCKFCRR
Briefly: In vitro binding affinity towards 5-hydroxytryptamine 1A receptor by the displacement of [3H]8-OH-DPAT radioligand in rat hippocampal homogenates. In kind it is tissue-based, Hippocampus.

The target in experiment [5] is D(2) dopamine receptor (Rattus norvegicus) (UniProt P61169). Briefly: Ratio of Dopamine D2 receptor (low)and Dopamine D2 receptor (high). Summed up: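 Ratio Ki(low)/Ki(high). Ki(low) comes from displacement of 1 nM [3H]spiperone in striatal membranes with 1 mM GppNHp and NaCl, 37 °C for 5 min. […] Both Ki values derived by Cheng-Prusoff from nine concentrations in triplicate; the ratio serves as an estimate of intrinsic activity.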
D(2) dopamine receptor (Rattus norvegicus), sequence (P61169 whole entry): as the sequence (P61169 whole entry) above

The target of experiment [6] is T1, Adrenergic receptor alpha-1. Briefly: In vitro binding affinity towards Alpha-1 adrenergic receptor by the displacement of [3H]prazosin radioligand in rat cortical homogenates.

As usually defined, the Ki is a dissociation constant, usually derived from enzyme kinetics or from competition with a known ligand. Low values mean higher affinity, high ones lower affinity.

Turning to `c1ccc(CCCCNCCOc2cccc3[nH]ccc23)cc1`, the inhibition constant Ki in experiment [1] is 11.5 nM; on D(2) dopamine receptor [2], 5.3 nM; at D(2) dopamine receptor [3], 14.4 nM; in experiment [4], 0.4 nM. In addition, the Ratio in experiment [5] is 3.
`O=C1Cc2c(OCCN3Cc4ccccc4C3)ccc(Cl)c2N1`: the inhibition constant Ki at D(2) dopamine receptor [2] came to 0.44 nM; at D(2) dopamine receptor [3], 2.85 nM; in experiment [4], 41 nM; in experiment [6], 85 nM.
For `O=C1Cc2c(OCCNCc3ccc(Cl)cc3)ccc(Cl)c2N1`, the inhibitory constant (Ki) came to 1.4 nM on D(2) dopamine receptor [2], 4.1 nM at D(2) dopamine receptor [3], 1890 nM in experiment [4] and 134 nM in experiment [6].
On to `O=C1Cc2c(OCCNCc3ccc(-c4ccccc4)cc3)ccc(Cl)c2N1`, for which the Ki turned out to be 268 nM in experiment [1], 17.4 nM on D(2) dopamine receptor [2], 46.7 nM at D(2) dopamine receptor [3] and 38 nM in experiment [4]. The Ratio in experiment [5] is 3.
Consider `O=C1Cc2c(OCCNCc3ccsc3)ccc(F)c2N1`, for which the Ki on D(2) dopamine receptor [2] was 0.84 nM; on D(2) dopamine receptor [3], 17.8 nM; in experiment [4], 24 nM; in experiment [6], 39 nM.
`Cc1ccc(CNCCOc2ccc(Cl)c3c2CC(=O)N3)cc1`: the Ki in experiment [1] stood at 334 nM; on D(2) dopamine receptor [2], 0.64 nM; at D(2) dopamine receptor [3], 5.5 nM; in experiment [4], 1170 nM. The Ratio in experiment [5] was 9.
Take `O=C(c1c[nH]c2c(Cl)ccc(OCCNCc3ccccc3)c12)C(F)(F)F`: the figures for the inhibitory constant (Ki) in experiment [1] and in experiment [4] were 97.5 nM and 51 nM, respectively.
Consider `O=C1Cc2c(OCCNCCCc3c[nH]c4ccccc34)ccc(F)c2N1`, for which the Ki in experiment [1] worked out at 26 nM; on D(2) dopamine receptor [2], 0.15 nM; at D(2) dopamine receptor [3], 3.03 nM; in experiment [4], 12 nM. In addition, in experiment [5], the Ratio came out at 20.
The corresponding values for `O=C1Cc2c(cccc2OCCNCCCCc2ccccc2)N1` are 13 nM, 0.23 nM, 2.06 nM, 1.9 nM and 9.
`Fc1ccc(CNCCOc2ccc(Cl)c3[nH]cc(Cl)c23)cc1`: the Ki stood at 229 nM in experiment [1], 50 nM on D(2) dopamine receptor [2], 59.5 nM on D(2) dopamine receptor [3] and 685 nM in experiment [4]. Also, the Ratio in experiment [5] is 1.
As for `CN(CCOc1ccc(Cl)c2c1CC(=O)N2)Cc1ccccc1`, the Ki in experiment [1] worked out at 41 nM; at D(2) dopamine receptor [2], 2.6 nM; at D(2) dopamine receptor [3], 23.4 nM; in experiment [4], 8 nM. Moreover, the Ratio in experiment [5] came to 9.
On to `Oc1cccc(OCCNCc2ccccc2)c1`, for which the Ki turned out to be 5291 nM in experiment [1], 115 nM on D(2) dopamine receptor [3] and 1780 nM in experiment [4]. Besides, the Ratio in experiment [5] was determined as 32.
Regarding `Clc1ccc(OCCNCc2cccs2)c2c(Cl)c[nH]c12`, the values for the Ki at D(2) dopamine receptor [2] and on D(2) dopamine receptor [3] were 12.3 nM and 38.4 nM, respectively. The Ratio in experiment [5] came to 3.
In the case of `Clc1ccc(CNCCOc2ccc(Cl)c3[nH]cc(Cl)c23)cc1`, the inhibition constant (Ki) in experiment [1] was 458 nM; on D(2) dopamine receptor [2], 77.1 nM; at D(2) dopamine receptor [3], 29.8 nM. The Ratio in experiment [5] stood at 0.4.
`Oc1ccc2c(c1)O[C@@H](CNCc1ccccc1)CN2`: the inhibition constant Ki was 6.7 nM at D(2) dopamine receptor [2] and 130 nM on D(2) dopamine receptor [3].
As for `O=C1Cc2c(OCCNCc3ccc(F)cc3)ccc(Cl)c2N1`, the inhibitory constant (Ki) in experiment [1] worked out at 431 nM; at D(2) dopamine receptor [2], 1.3 nM; on D(2) dopamine receptor [3], 13.8 nM; in experiment [4], 6560 nM. The Ratio in experiment [5] turned out to be 11.
The corresponding values for `O=C1Cc2c(ccc3c2O[C@@H](CNCc2ccccc2)CC3)N1` are 165 nM, 0.14 nM, 5.9 nM, 8.5 nM and 42.
In the case of `O=C1Cc2c(OCCNCc3ccccc3)ccc(Cl)c2N1`, the Ki in experiment [1] came to 350 nM; on D(2) dopamine receptor [2] it was 0.41 nM; on D(2) dopamine receptor [3], 2.8 nM; in experiment [4], 2660 nM. Further, the Ratio in experiment [5] is 7.
Turning to `O=C1Cc2c(OCCNCc3cccs3)ccc(Cl)c2N1`, the Ki in experiment [4] worked out at 59 nM; in experiment [6], 5 nM.
For `NCCOc1ccc(F)c2c1CC(=O)N2`, the Ki in experiment [1] was determined as 25 nM; at D(2) dopamine receptor [2], 12.1 nM; on D(2) dopamine receptor [3], 916 nM; in experiment [4] it was 25 nM. The Ratio in experiment [5] was 76.
In the case of `CNCCOc1cccc2c1CC(=O)N2`, the Ki in experiment [1] amounted to 1057 nM; at D(2) dopamine receptor [2], 2 nM; at D(2) dopamine receptor [3], 147 nM; in experiment [4] it was 276 nM. Further, the Ratio in experiment [5] worked out at 74.
Regarding `Clc1ccc(OCCNCc2ccccc2)c2cc[nH]c12`, the Ki in experiment [1] came out at 138.5 nM; at D(2) dopamine receptor [2] it was 7.4 nM; on D(2) dopamine receptor [3], 14.4 nM; in experiment [4] it was 193 nM. Besides, in experiment [5], the Ratio was determined as 2.
As for `O=C1Cc2c(OCCN3CCc4ccccc4C3)ccc(Cl)c2N1`, the Ki in experiment [1] came to 143 nM; on D(2) dopamine receptor [2] it was 0.55 nM; at D(2) dopamine receptor [3] it was 4.27 nM; in experiment [4] it was 17 nM. The Ratio in experiment [5] turned out to be 8.
On to `O=C1Cc2c(OCCN3Cc4ccccc4C3)ccc(F)c2N1`, for which the Ki in experiment [1] came to 268 nM; on D(2) dopamine receptor [2], 2.08 nM; on D(2) dopamine receptor [3], 16 nM; in experiment [4] it was 13 nM. Besides, the Ratio in experiment [5] came to 7.
The corresponding values for `Clc1ccc(OCCNCc2ccccc2)c2c(Cl)c[nH]c12` are 66 nM, 7 nM, 19.9 nM, 219 nM and 3.
For the compound `CCCCNCCOc1ccc(Cl)c2c1CC(=O)N2`, the Ki came to 11 nM in experiment [1], 0.84 nM on D(2) dopamine receptor [2] and 14.6 nM on D(2) dopamine receptor [3]. Besides, the Ratio in experiment [5] is 17.
For the compound `CN(CCCC(=O)c1ccc(F)cc1)CCOc1cccc2c1CC(=O)N2`, the Ki in experiment [1] stood at 9.5 nM; at D(2) dopamine receptor [2] it was 3.1 nM; on D(2) dopamine receptor [3], 24.1 nM; in experiment [4] it was 253 nM. In experiment [5], the Ratio is 8.
In the case of `O=C1Cc2c(OCCNCc3cccc(-c4ccccc4)c3)ccc(F)c2N1`, the inhibition constant (Ki) in experiment [4] is 625 nM; in experiment [6] it was 2899 nM.
For the compound `O=C1Cc2c(OCCNCc3ccc4ccccc4c3)ccc(F)c2N1`, the Ki came out at 154 nM in experiment [1], 0.63 nM at D(2) dopamine receptor [2], 9 nM at D(2) dopamine receptor [3] and 121 nM in experiment [4]. Also, the Ratio in experiment [5] stood at 14.
